Assay results as given in PMC11831629 (The Journal of International Medical Research, 2025).
Bridge positions count the residues as written; N and C are the ends. Square brackets hold non-standard residues; d marks the D form. Peptide text beside a SMILES is read from it. * marks the point of attachment. X1 = CC[C@H](C)CCCCC(=O)*; Dab = NCC[C@H](N)C(=O)O

Legend:
[1] = multicenter study; cited from earlier work
[2] = assay type: in vivo, human
How it was run: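 Elderly ICU patients without prior renal failure, AKI, RRT or ECMO received iv test compound for more than 3 days. AKI was a creatinine rise of more than 50% from baseline. Trough and peak plasma levels were measured by HPLC-MS/MS after at least six doses. AUCss,24h and Css,avg were derived with first-order elimination equations. ROC analysis gave sensitivity and specificity for AKI prediction.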

[3] = ROC curve analysis, critically ill elderly patients, 28 AKI vs 30 non-AKI

CC[C@H](C)CCCCC(=O)N[C@@H](CCN)C(=O)N[C@H](C(=O)N[C@@H](CCN)C(=O)N[C@H]1CCNC(=O)[C@H]([C@@H](C)O)NC(=O)[C@H](CCN)NC(=O)[C@H](CCN)NC(=O)[C@H](CC(C)C)NC(=O)[C@@H](Cc2ccccc2)NC(=O)[C@H](CCN)NC1=O)[C@@H](C)O [polymyxin B] (X1-[Dab]T[Dab][Dab][Dab][dF]L[Dab][Dab]T; lactam 4-C)
mortality rate of patients with PB-associated AKI higher than that of patients without AKI [1]: 17%
area under the ROC curve of Css,avg for prediction of PB-AKI ([2]; 95% CI 0.579-0.847): 0.713
area under the ROC curve of Cmin for prediction of PB-AKI ([2]; 95% CI 0.661-0.910): 0.786
cutoff value for Cmin for predicting AKI [2, 3]: 2940 ng/mL
cutoff value for Css,avg for predicting AKI [2, 3]: 4140 ng/mL
sensitivity of Cmin cutoff for prediction of PB-AKI ([2]; cutoff 2.94 mg/L): 78.57%
specificity of Cmin cutoff for prediction of PB-AKI ([2]; cutoff 2.94 mg/L): 80.00%
sensitivity of Css,avg cutoff for prediction of PB-AKI ([2]; cutoff 4.14 mg/L): 82.14
specificity of Css,avg cutoff for prediction of PB-AKI ([2]; cutoff 4.14 mg/L): 53.33%
